Data on 60 compounds can be found in ChEMBL document CHEMBL2375244 (J Med Chem, 2013).

The target in experiment [1] is T1, CDK2/Cyclin A2 (Homo sapiens, UniProt P24941). Put plainly: Inhibition of human CDK2/Cyclin A2 using PKTPKKAKKL as substrate by PK/LDH spectrophotometric analysis. The experiment is classed as protein-complex assay.
In experiment [2] the target is T1, CDK2/Cyclin A2. The experiment in a line: Inhibition of human CDK2/Cyclin A2 using PKTPKKAKKL as substrate by fluorescence assay. The experiment is classed as protein-complex assay.
Experiment [3] can be described thus: Cytotoxicity against mouse GC-1 cells after 72 hrs by MTT assay. Format: functional, cell-based. Conditions: GC-1, 72 h. Summed up: (§1)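 Cells kept in RPMI or DMEM with 10% FBS at 37 °C, 5% CO₂ and allowed to attach overnight; 72 h with increasing inhibitor concentrations; then 1 mg/mL MTT for 3 h, DMSO solubilisation, OD read at 540 nm. Testis lines had culture conditions adapted to them. Dose-response in triplicate, 9 concentrations between 0.02 and 100 μM, averaged.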

The nature of experiment [4]: Cytotoxicity against mouse GC-2 cells after 72 hrs by MTT assay. Format: functional, cell-based. Conditions: GC-2, 72 h. In outline: as §1
Background: Tetrazolium dyes change colour on reduction, which living cells bring about.

Experiment [5] in a line: Cytotoxicity against mouse TM4 cells after 72 hrs by MTT assay. Format: functional, cell-based. Conditions: TM4, 72 h. In outline: as §1
Another experiment relates to MDA-MB-468. The experiment in a line: Cytotoxicity against human MDA-MB-468 cells after 72 hrs by MTT assay. Format: functional, cell-based. Conditions: MDA-MB-468, 72 h. In outline:
as §1

SMILES strings stand for the structures.

The term IC50 denotes the concentration that gives 50% inhibition. At CDK2/Cyclin A2 [1], `Nc1nc(Nc2cccc(F)c2)sc1C(=O)c1ccccc1` returned an IC50 of 5.7 µM. The same measure, in the same setting: as for `Nc1nc(Nc2cccc(S(N)(=O)=O)c2)sc1C(=O)c1cccnc1`, the figure is 7.8 µM; as for `Nc1nc(Nc2ccccc2)sc1C(=O)c1cccc(C(F)(F)F)c1`, over 100 µM. Same read-out and setting: as for `C=CCNc1nc(N)c(C(=O)c2ccccc2)s1`, the figure is 15 µM.

For the compound `CC(C)Nc1nc(N)c(C(=O)c2cccnc2)s1`, on CDK2/Cyclin A2 [2], the IC50 is 0.52 µM. This counts as sub-micromolar. At CDK2/Cyclin A2 [1], `CCNc1nc(N)c(C(=O)c2ccccc2)s1` gave an IC50 of 17 µM. In other words, the double-digit micromolar range. The same measure, in the same setting: as for `CNc1nc(N)c(C(=O)c2ccccc2)s1`, the figure is 95 µM; as for `Nc1nc(Nc2ccccc2)sc1C(=O)c1cc(C(F)(F)F)cc(C(F)(F)F)c1`, over 100 µM. The same measure, in the same setting: as for `COC(=O)c1ccccc1C(=O)c1sc(Nc2ccc(S(N)(=O)=O)cc2)nc1N`, the figure is 32 µM; as for `COc1ccc(C(=O)c2sc(Nc3ccc(S(N)(=O)=O)cc3)nc2N)cc1`, 17 µM. Still for that read-out and setting: as for `Nc1nc(Nc2ccc(S(N)(=O)=O)cc2)sc1C(=O)C1CCCCC1`, the figure is 3.5 µM; as for `N#Cc1ccc(Nc2nc(N)c(C(=O)c3cccnc3)s2)cc1`, 2.8 µM; as for `CCOC(=O)c1sc(Nc2ccccc2)nc1N`, over 100 µM. For the compound `C=CCNc1nc(N)c(C(=O)c2cccc([N+](=O)[O-])c2)s1`, at CDK2/Cyclin A2 [1], the IC50 was 2.9 µM. In other words, the single-digit micromolar range. On to `Nc1nc(Nc2ccccc2)sc1C(=O)c1ccc(F)cc1`, for which the IC50 in experiment [3] was determined as 16 µM; in experiment [4], 17 µM; against CDK2/Cyclin A2 [1] it was 1.4 µM; in experiment [5], 14 µM. `C=C(C)CNc1nc(N)c(C(=O)c2ccccc2)s1` had an IC50 against CDK2/Cyclin A2 [1] of 15 µM. `CCCNc1nc(N)c(C(=O)c2ccccc2)s1` had an IC50 against CDK2/Cyclin A2 [1] of 8.9 µM.

`Nc1nc(Nc2ccc(S(N)(=O)=O)cc2)sc1C(=O)c1cccc(Cl)c1` came in with an IC50 on CDK2/Cyclin A2 [1] of 15 µM. On the same count and under the same terms, as for `CC(C)Nc1nc(N)c(C(=O)c2ccccc2)s1`, the figure is 2 µM.

Compound `COc1cccc(C(=O)c2sc(Nc3ccc(S(N)(=O)=O)cc3)nc2N)c1` had an IC50 on CDK2/Cyclin A2 [2] of 0.1 µM. This lies in the sub-micromolar range.

For the compound `C=CCNc1nc(N)c(C(=O)c2ccc(F)cc2)s1`, the IC50 on CDK2/Cyclin A2 [1] is over 100 µM. With `Nc1nc(Nc2ccc(S(N)(=O)=O)cc2)sc1C(=O)c1ccccc1`, the IC50 in experiment [3] is 17 µM; in experiment [4], 6.1 µM; against CDK2/Cyclin A2 [2] it was 0.13 µM; in experiment [5] it was 9.1 µM.

For `Nc1nc(NC2CCCCC2)sc1C(=O)c1cccnc1`, the IC50 in the experiment on MDA-MB-468 worked out at 3.1 µM; at CDK2/Cyclin A2 [2] it was 0.38 µM. With `CC(C)(C)Nc1nc(N)c(C(=O)c2ccccc2)s1`, the IC50 against CDK2/Cyclin A2 [1] was over 100 µM.

On to `Nc1nc(Nc2ccccc2)sc1C(=O)c1cccc([N+](=O)[O-])c1`, for which, at CDK2/Cyclin A2 [1], the IC50 stood at 2.2 µM. On the same count and under the same terms, as for `C=CCNc1nc(N)c(C(=O)c2ccc(C)cc2)s1`, the figure is 37 µM; as for `C=CCNc1nc(N)c(C(=O)c2ccc(Cl)cc2)s1`, over 100 µM. Still for that read-out and setting: as for `COc1cccc(C(=O)c2sc(Nc3ccccc3)nc2N)c1`, the figure is 3.1 µM. In turn, `NC(=O)c1ccc(Nc2nc(N)c(C(=O)c3cccnc3)s2)cc1` yielded an IC50 against CDK2/Cyclin A2 [2] of 0.2 µM. `C=CCNc1nc(N)c(C(C)=O)s1` showed an IC50 against CDK2/Cyclin A2 [1] of over 100 µM. Same read-out and setting: as for `Nc1nc(Nc2ccc(S(N)(=O)=O)cc2)sc1C(=O)c1cccc(O)c1`, the figure is 1.5 µM; as for `C=CCNc1nc(N)c(C(=O)c2ccc(Cl)s2)s1`, 12 µM; as for `NC(=O)c1sc(Nc2ccc(S(N)(=O)=O)cc2)nc1N`, 4.8 µM.

With `C=CCNc1nc(N)c(C(=O)c2ccncc2)s1`, the IC50 against CDK2/Cyclin A2 [1] is 49 µM. The same measure, in the same setting: as for `Nc1nc(Nc2ccc(S(N)(=O)=O)cc2)sc1C(=O)c1ccc([N+](=O)[O-])cc1`, the figure is 7.4 µM. `NC(=O)c1sc(Nc2ccccc2)nc1N`: the IC50 in experiment [3] was over 60 µM; in experiment [4], over 60 µM; on CDK2/Cyclin A2 [1], over 100 µM; in experiment [5] it was over 60 µM. With `C=CCNc1nc(N)c(C(=O)Nc2cc(C)no2)s1`, at CDK2/Cyclin A2 [1], the IC50 is over 100 µM. On CDK2/Cyclin A2 [1], `Nc1nc(Nc2ccc(C(F)(F)F)cc2)sc1C(=O)c1ccccc1` registered an IC50 of over 100 µM. On the same count and under the same terms, as for `Nc1nc(Nc2ccccc2)sc1C(=O)c1cccc(Cl)c1`, the figure is 99 µM. On the same count and under the same terms, as for `Nc1ccc(C(=O)c2sc(Nc3ccc(S(N)(=O)=O)cc3)nc2N)cc1`, the figure is 8.8 µM; as for `CC(C)(C)OC(=O)N1CCC(Nc2nc(N)c(C(=O)c3cccnc3)s2)CC1`, 3.5 µM. On to `C=CCNc1nc(N)c(C(=O)c2ccc3ccccc3c2)s1`, for which, on CDK2/Cyclin A2 [1], the IC50 stood at 5 µM. This IC50 and that of the compound before are within 1.5-fold of each other. Same read-out and setting: as for `Nc1nc(Nc2ccc(S(N)(=O)=O)cc2)sc1C(=O)c1cc(C(F)(F)F)cc(C(F)(F)F)c1`, the figure is 25 µM; as for `C=CCNc1nc(N)c(C(=O)c2ccc([N+](=O)[O-])cc2)s1`, 41 µM.

On to `Nc1nc(Nc2ccccc2)sc1C(=O)c1cccc(F)c1`, for which the IC50 in experiment [3] was determined as 3.6 µM; in experiment [4], 4.1 µM; on CDK2/Cyclin A2 [1] it was 1.6 µM; in experiment [5] it was 5.1 µM. Compound `C=CCNc1nc(N)c(C(=O)C(C)(C)C)s1` gave an IC50 against CDK2/Cyclin A2 [1] of over 100 µM. The same measure, in the same setting: as for `CC(=O)c1sc(Nc2ccccc2)nc1N`, the figure is over 100 µM; as for `C=CCNc1nc(N)c(C(=O)c2ccc(OC)cc2)s1`, 35 µM.

The compound `Cc1ccccc1C(=O)c1sc(Nc2ccc(S(N)(=O)=O)cc2)nc1N` came in with an IC50 against CDK2/Cyclin A2 [1] of 4.8 µM. On the same count and under the same terms, as for `CN(C)/C=C/C(=O)c1sc(Nc2ccc(S(N)(=O)=O)cc2)nc1N`, the figure is over 100 µM; as for `Nc1nc(Nc2ccccc2)sc1C(=O)c1ccc2ccccc2c1`, over 100 µM. With `Nc1nc(Nc2ccccc2)sc1C(=O)c1cccnc1`, the IC50 was 5.9 µM in experiment [3], 9.5 µM in experiment [4], 0.65 µM on CDK2/Cyclin A2 [2] and 5.5 µM in experiment [5]. With `Nc1nc(Nc2ccc(S(N)(=O)=O)cc2)sc1C(=O)c1cccc(C(F)(F)F)c1`, half-maximal inhibition at CDK2/Cyclin A2 [2] (IC50) required 0.57 µM. With `Nc1nc(Nc2ccc(C(=O)O)cc2)sc1C(=O)c1cccnc1`, on CDK2/Cyclin A2 [1], 4 µM corresponded to half-maximal inhibition (IC50). `C=CCNc1nc(N)c(C(=O)c2ccccn2)s1` registered a half-maximal inhibitory concentration (IC50) against CDK2/Cyclin A2 [1] of 33 µM.

In the case of `Nc1nc(Nc2ccc(S(N)(=O)=O)cc2)sc1C(=O)c1cccc([N+](=O)[O-])c1`, the IC50 in experiment [3] worked out at 22 µM; in experiment [4] it was 20 µM; on CDK2/Cyclin A2 [2] it was 0.07 µM; in experiment [5], 4 µM. `C=CCNc1nc(N)c(C(=O)c2cccnc2)s1`: the IC50 against CDK2/Cyclin A2 [1] is 3.1 µM.

`Nc1nc(Nc2ccccc2)sc1C(=O)c1ccccc1`: the IC50 was 11 µM in experiment [3], 11 µM in experiment [4], 0.93 µM at CDK2/Cyclin A2 [2] and 12 µM in experiment [5].

On CDK2/Cyclin A2 [1], `Nc1nc(NC2CCNCC2)sc1C(=O)c1cccnc1` displayed an IC50 of 43 µM. As to `Nc1nc(NC2CCCCC2)sc1C(=O)c1ccccc1`, the IC50 in experiment [3] is 9.2 µM; in experiment [4], 8.2 µM; against CDK2/Cyclin A2 [1], 1.3 µM; in experiment [5], 9.3 µM.
